Experimental data as given in publication PMC5242172 (Pharmacology Research & Perspectives, 2016).
Like-named read-outs stand apart in the source and are kept apart here.

Key:
NCI-H23 cells [1] = assay: Viable cell number; type: cell-based, human; settings: NCI-H23, 6 h of treatment
Summary of the method: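 NCI-H23 cells were grown in RPMI 1640 with 5% FBS at 37°C, 5% CO2, and exposed to test compound (DMSO stocks 10 or 100 mmol/L) for 6 h. Viable cells were counted by trypan blue exclusion on an automated cell counter and expressed as % of nontreated control; mean ± SEM, n = 3.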

[2] = molecular target: bovine heart mitochondrial complex I (Bos taurus, UniProt P03887+P17694+P42026); assay: Complex I activity; type: biochemical
Chain of bovine heart mitochondrial complex I (P03887 whole entry): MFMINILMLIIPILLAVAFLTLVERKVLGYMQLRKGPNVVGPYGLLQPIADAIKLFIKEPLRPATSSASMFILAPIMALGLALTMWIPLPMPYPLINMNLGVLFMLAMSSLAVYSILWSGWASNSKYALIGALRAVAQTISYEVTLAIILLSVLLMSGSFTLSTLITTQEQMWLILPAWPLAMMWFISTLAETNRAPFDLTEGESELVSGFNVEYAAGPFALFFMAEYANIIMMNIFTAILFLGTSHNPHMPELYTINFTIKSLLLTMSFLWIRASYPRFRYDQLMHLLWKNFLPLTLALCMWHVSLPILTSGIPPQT
Chain of bovine heart mitochondrial complex I (P42026 38-216): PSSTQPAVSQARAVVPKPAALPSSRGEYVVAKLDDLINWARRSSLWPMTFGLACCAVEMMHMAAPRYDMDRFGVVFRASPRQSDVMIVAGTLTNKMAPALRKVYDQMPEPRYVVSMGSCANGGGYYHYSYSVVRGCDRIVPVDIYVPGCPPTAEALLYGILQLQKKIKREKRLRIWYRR
Chain of bovine heart mitochondrial complex I (P17694 34-463): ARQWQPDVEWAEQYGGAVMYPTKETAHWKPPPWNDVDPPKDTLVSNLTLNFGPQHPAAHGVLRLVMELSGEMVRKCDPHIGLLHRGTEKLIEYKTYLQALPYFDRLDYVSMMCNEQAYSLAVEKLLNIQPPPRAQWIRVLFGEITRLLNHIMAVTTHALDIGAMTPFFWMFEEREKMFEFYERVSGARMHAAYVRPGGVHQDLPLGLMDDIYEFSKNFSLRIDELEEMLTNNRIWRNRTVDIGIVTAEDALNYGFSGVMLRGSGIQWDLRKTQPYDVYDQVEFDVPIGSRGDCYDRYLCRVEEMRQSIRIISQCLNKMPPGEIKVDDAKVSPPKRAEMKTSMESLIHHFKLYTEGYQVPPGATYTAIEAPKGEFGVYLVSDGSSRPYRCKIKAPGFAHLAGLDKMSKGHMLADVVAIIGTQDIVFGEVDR

xenograft tumors = settings: ref Kojima et al. 2014; cited from earlier work
[3] = tested on: mitochondrial complexes (complex II–V); assay: Activities of OxPhos complexes II-V; type: biochemical; settings: II + III, IV, V (Fig. S2)
NCI-H23 cells [4] = assay: Cellular ATP measurement; type: cell-based, human; settings: NCI-H23, 6 h of treatment
Summary of the method: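 NCI-H23 cells in RPMI 1640 with 5% FBS were plated at 1–2 × 10^5 cells/mL and incubated overnight at 37°C, 5% CO2. Test compound diluted in medium was added for 6 h, with final DMSO below 1%. Lysis buffer and substrate were added, and luciferase-based luminescence was read. ATP was expressed as % of solvent-treated wells; mean ± SEM, n = 3.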

NCI-H23 cells [5] = assay: Cellular oxygen consumption rate; type: cell-based, human; settings: NCI-H23, 1 h after drug
[6] = tested on: panel of 39 human cancer cell lines (JFCR39); assay: Growth inhibition profile, summary over the JFCR39 panel; type: cell-based
[7] = tested on: mitochondrial DNA-deficient (ρ0) NCI-H23 cells; assay: Growth of ρ0 versus ρ+ cells, sulforhodamine B assay; type: cell-based, human; settings: NCI-H23 ρ0 vs ρ+, 48 h

CCCCCCCCCCCC[C@@H](O)[C@H]1CC[C@H]([C@H](O)CCCCCCCCCCNC(=O)c2ccsc2)O1 [JCI-20679, N‐((R)‐11‐Hydroxy‐11‐{(2R,5R)‐5‐[(R)‐1‐hydroxytridecyl]tetrahydrofuran‐2‐yl}undecyl)thiophene‐3‐carboxamide]
viable cell number (NCI-H23 cells [1]): hardly changed
IC50 [2]: 0.17 µM
complex I inhibition, activity relative to rotenone ([2]; ratio of IC50 values): seven times less activity than rotenone
complex I inhibition, times greater activity than phenformin ([2]; ratio of IC50 values): 6000 times
complex I inhibition, times greater activity than solamin ([2]; ratio of IC50 values): 30 times
antitumor activity in mouse xenograft models (xenograft tumors): more potent antitumor activity than solamin
side effects in mouse xenograft models (xenograft tumors): no severe side effects
inhibition of mitochondrial complexes II–V [3]: None of the other mitochondrial complexes (complex II–V) were inhibited
effect on intracellular ATP content (NCI-H23 cells [4]): ATP depletion by JCI‐20679 in a dose‐dependent manner
effect on cellular oxygen consumption rate (NCI-H23 cells [5]): inhibited the oxygen consumption of NCI‐H23 cells in a dose‐dependent manner
GI50 ([6]; 48 h, read-out: MG-MID, the mean of log GI50 values for 39 cell lines (converted)): 2.75 µM
GI50 ([6]; read-out: mean GI50 within the JFCR39 panel): 2.75 µM
sensitivity of ρ0 cells compared with ρ+ cells [7]: more resistant

COc1cc2c(cc1OC)[C@@H]1C(=O)c3ccc4c(c3O[C@@H]1CO2)C=CC(C)(C)O4 [Deguelin, reference compound]
IC50 [2]: 0.04 µM

CN(C)c1cccc2c(S(=O)(=O)NCCCCCCCCC[C@@H](O)[C@H]3CC[C@H]([C@H](O)CCCCCCCCCCNC(=O)c4ccsc4)O3)cccc12 [JCI-13291, N‐[(R)‐11‐((2R,5R)‐5‐{(R)‐10‐[5‐(Dimethylamino)naphthalene‐1‐sulfonamido]‐1‐hydroxydecyl}tetrahydrofuran‐2‐yl)‐11‐hydroxyundecyl]thiophene‐3‐carboxamide]
effect on intracellular ATP content (NCI-H23 cells [4]): depleted intracellular ATP content
effect on cellular oxygen consumption rate (NCI-H23 cells [5]): inhibited the aerobic aspiration of NCI‐H23 cells

C=C(C)[C@H]1Cc2c(ccc3c2O[C@@H]2COc4cc(OC)c(OC)cc4[C@@H]2C3=O)O1 [Rotenone, reference compound]
effect on cellular oxygen consumption rate (NCI-H23 cells [5]): inhibited the oxygen consumption of NCI‐H23 cells in a dose‐dependent manner
